In ChEMBL document CHEMBL2390835, “Synthesis and antimalarial testing of neocryptolepine analogues: addition of ester function in SAR study of 2,11-disubstituted indolo[2,3-b]quinolines” (Eur J Med Chem, 2013):

Experiments:
[1] = Selectivity index, ratio of IC50 for rat L6 cells to IC50 for chloroquine-sensitive erythrocytic stage of Plasmodium falciparum NF54; format: toxicity, cell-based; settings: read-out: Ratio IC50
Summary of the method: (§1)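 IC50 in rat L6 skeletal myoblasts divided by the antiplasmodial IC50 for the named strain. L6 cells were seeded at 4000 per well in RPMI 1640 with L-glutamine and 10% FBS and exposed to eleven 3-fold dilutions from 100 to 0.002 µg/mL for 70 h. Alamar Blue was then added for 2 h and fluorescence read at ex 536 / em 588 nm. IC50 by linear regression of the sigmoidal curves.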

[2] = tested on: Plasmodium falciparum; test: Resistance index, ratio of IC50 for chloroquine-resistant erythrocytic stage of Plasmodium falciparum K1 to IC50 for chloroquine-sensitive erythrocytic stage of Plasmodium falciparum NF54; format: functional
[3] = tested on: Plasmodium falciparum; test: Antimalarial activity against chloroquine-sensitive erythrocytic stage of Plasmodium falciparum NF54 infected in human red blood cells assessed as growth inhibition after 72 hrs by [3H]-hypoxanthine incorporation assay
[4] = tested on: L6; test: Cytotoxicity against rat L6 cells assessed as growth inhibition after 70 hrs by Alamar blue staining-based inverted microscopic analysis; format: cell-based; settings: L6, 70 h
Summary of the method: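 L6 rat skeletal myoblasts, 4000 cells/well in RPMI 1640 with 1% L-glutamine (200 mM) and 10% FBS. Eleven 3-fold dilutions spanning 100 to 0.002 µg/mL. After 70 h, Alamar Blue added for 2 h more. Fluorescence read at ex 536/em 588 nm. IC50 from sigmoidal dose–inhibition curves by linear regression.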

[5] = tested on: Plasmodium falciparum; test: Antimalarial activity against chloroquine-resistant erythrocytic stage of Plasmodium falciparum K1 infected in human red blood cells assessed as growth inhibition after 48 hrs by [3H]-hypoxanthine incorporation assay; format: functional, organism-based
Summary of the method: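 Erythrocytic P. falciparum in RPMI 1640 without hypoxanthine, with HEPES, NaHCO3, neomycin, Albumax, and human A+ red cells at 2.5% haematocrit and 0.3% parasitaemia. Compounds from a 10 mg/mL DMSO stock, eleven 3-fold dilutions from 100 to 0.002 µg/mL. Incubated 48 h at 37 °C (4% CO2, 3% O2), then 3H-hypoxanthine added for 24 h more. Cells harvested and counted by scintillation. IC50 by linear regression of the sigmoidal curves, mean of two independent assays.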

[6] = Selectivity index, ratio of IC50 for rat L6 cells to IC50 for chloroquine-resistant erythrocytic stage of Plasmodium falciparum K1; format: toxicity, cell-based; settings: read-out: Ratio IC50; summary of the method: as §1
[7] = Inhibition of beta-haematin formation after 5 to 6 hrs by UV-vis spectamax plate reader analysis; format: functional
Summary of the method: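 Detergent-mediated assay: compounds from DMSO stocks (20, 2, 0.4 mM) in duplicate, 0–1000 µM final. Added water and NP-40, then haematin at 100 µM final in 0.5 M acetate buffer pH 4.8. Incubated at 37 °C for 5–6 h. Pyridine added to 5% v/v final in HEPES pH 7.4 with acetone. Haem–pyridine absorbance read (405 nm). IC50 from sigmoidal fits.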

[8] = Solubility of the compound in water; format: physicochemical; settings: buffer
[9] = tested on: Plasmodium berghei; test: Antimalarial activity against Plasmodium berghei infected in Swiss mouse assessed as reduction in parasitaemia at 20 mg/kg, ip administered for 4 days measured on day 7 by FACS analysis relative to control; format: functional; set-up: scale not given: the % may be the effect or the level left; settings: route intraperitoneal
Summary of the method: (§2)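 Intraperitoneal dosing at 20 mg/kg daily for four consecutive days. Parasitaemia read on day 4 and day 7. Activity is the difference between mean percent parasitaemia of the control group (n = 5 mice) and the treated group, expressed as a percent of control.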

[10] = tested on: Plasmodium berghei; test: Antimalarial activity against Plasmodium berghei infected in Swiss mouse assessed as reduction in parasitaemia at 20 mg/kg, ip administered for 4 days measured on day 4 post last dose by FACS analysis relative to control; format: functional; set-up: scale not given: the % may be the effect or the level left; settings: route intraperitoneal; summary of the method: as §2
[11] = tested on: MRC5; test: Cytotoxicity against human MRC5 cells assessed as growth inhibition; format: cell-based

Row | SMILES | selectivity ratio [1] | Ratio IC50 [2] | IC50 [3] [nM] | IC50 [4] [nM] | IC50 [5] [nM] | selectivity ratio [6] | IC50 [7] [nM] | solubility [8] | Activity [9] [%] | Activity [10] [%] | IC50 [11] [nM]
1 | Cn1c2nc3ccccc3c-2c(NCCCN)c2ccccc21 | 3.5 | – | – | – | – | – | – | – | – | – | –
2 | COC(=O)c1ccc2c(c1)c(NCCCNC(=O)Nc1ccccc1)c1c3cc(Br)ccc3nc-1n2C | 157 | 2.75 | 7.15 | 1120 | 19.7 | 56.9 | 10100 | – | – | – | –
3 | Cn1c2nc3ccc(Br)cc3c-2c(NCCCNC(=O)Nc2ccccc2)c2cc(Cl)ccc21 | 73 | 3 | 5.59 | 408 | 16.8 | 24.3 | 17800 | – | – | – | –
4 | COC(=O)c1ccc2nc3n(C)c4ccc(Br)cc4c(NCCCN)c-3c2c1 | 361 | – | 2.27 | 819 | – | – | 11500 | – | – | – | –
5 | COC(=O)c1ccc2c(c1)c(NCCCN)c1c3cc(Br)ccc3nc-1n2C | 232 | 3.5 | 4.54 | 1050 | 15.9 | 66 | 10200 | – | – | – | –
6 | Cn1c2nc3ccc(Br)cc3c-2c(NCCCN)c2cc(Cl)ccc21 | 186 | 8.89 | 2.16 | 401 | 19.2 | 20.9 | 30100 | – | – | – | –
7 | Cn1c2nc3ccc(C(=O)O)cc3c-2c(NCCCN)c2ccccc21 | 66.8 | – | 1690 | 113000 | – | – | – | soluble | – | – | –
8 | CN(C)CCNc1c2c3cc(C(=O)O)ccc3nc-2n(C)c2ccccc12 | 7.84 | – | 2550 | 20000 | – | – | – | soluble | – | – | –
9 | CN(C)CCCNc1c2c3cc(C(=O)O)ccc3nc-2n(C)c2ccccc12 | 30.6 | – | 2160 | 66200 | – | – | – | soluble | – | – | –
10 | COC(=O)c1ccc2c(c1)c(NCCCNC(=O)Nc1ccccc1)c1c3ccccc3nc-1n2C | 181 | 13.5 | 4.16 | 754 | 56.1 | 13.4 | 23000 | – | – | – | –
11 | COC(=O)c1ccc2c(c1)c(NCCCNC(=S)Nc1ccccc1)c1c3ccccc3nc-1n2C | 321 | 8.89 | 1.81 | 581 | 16.1 | 36.1 | 15700 | – | – | – | –
12 | COC(=O)c1ccc2nc3n(C)c4ccccc4c(NCCCNC(=O)Nc4ccccc4)c-3c2c1 | 178 | 4.71 | 14.5 | 2580 | 68.4 | 37.7 | 12800 | – | – | – | –
13 | COC(=O)c1ccc2nc3n(C)c4ccccc4c(NCCCNC(=S)Nc4ccccc4)c-3c2c1 | 467 | 10.7 | 6.03 | 2820 | 64.4 | 43.8 | 10800 | – | – | – | –
14 | COC(=O)c1ccc2nc3n(C)c4ccc(C(=O)OC)cc4c(NCCCNC(=O)Nc4ccccc4)c-3c2c1 | 1590 | 2.44 | 16.7 | 26500 | 40.8 | 650 | 4600 | – | – | – | –
15 | COC(=O)c1ccc2nc3n(C)c4ccc(C(=O)OC)cc4c(NCCCNC(=S)Nc4ccccc4)c-3c2c1 | 43.5 | 3.5 | 14.4 | 627 | 50.4 | 12.4 | 7500 | – | – | – | –
16 | COC(=O)c1ccc2nc3n(C)c4ccc(Cl)cc4c(NCCCNC(=O)Nc4ccccc4)c-3c2c1 | 246 | 1.71 | 13.6 | 3340 | 23.3 | 143 | 14900 | – | – | – | –
17 | COC(=O)c1ccc2nc3n(C)c4ccc(Br)cc4c(NCCCNC(=O)Nc4ccccc4)c-3c2c1 | 837 | – | 8.05 | 6740 | – | – | 16000 | – | – | – | –
18 | COC(=O)c1ccc2nc3n(C)c4ccccc4c(N4CCCN(C)CC4)c-3c2c1 | 8.25 | – | 750 | 6190 | – | – | 106000 | – | – | – | –
19 | COC(=O)c1ccc2nc3n(C)c4ccccc4c(N4CCOCC4)c-3c2c1 | 2.15 | – | 1770 | 3810 | – | – | 55500 | – | – | – | –
20 | COC(=O)c1ccc2c(c1)c(NCCCN)c1c3ccccc3nc-1n2C | 40.7 | 2.67 | 8.28 | 337 | 22.1 | 15.2 | 104000 | – | 72.5 | 33.4 | –
21 | COC(=O)c1ccc2nc3n(C)c4ccc(C(=O)OC)cc4c(NCCCN)c-3c2c1 | 146 | 1.25 | 9.52 | 1390 | 11.9 | 117 | 13000 | – | – | – | –
22 | COC(=O)c1ccc2nc3n(C)c4ccc(Cl)cc4c(NCCCN)c-3c2c1 | 56.4 | 2.67 | 7.57 | 427 | 20.2 | 21.1 | 25400 | – | – | – | –
23 | COC(=O)c1ccc2nc3n(C)c4ccccc4c(NCCCN)c-3c2c1 | 8.79 | 1.22 | 24.8 | 218 | 30.3 | 7.19 | 48900 | – | 72.5 | 33.4 | –
24 | COC(=O)c1ccc2nc3n(C)c4ccccc4c(NCCCCN)c-3c2c1 | 7.81 | – | 55.8 | 436 | – | – | – | – | – | – | –
25 | COC(=O)c1ccc2nc3n(C)c4ccccc4c(NCCN(C)C)c-3c2c1 | 7.41 | – | 42.5 | 315 | – | – | 51500 | – | – | – | –
26 | COC(=O)c1ccc2nc3n(C)c4ccccc4c(NCCCN(C)C)c-3c2c1 | 8.05 | – | 33.3 | 268 | – | – | 62500 | – | – | – | –
27 | COC(=O)c1ccc2nc3n(C)c4ccccc4c(NCCCO)c-3c2c1 | – | – | 278 | 639 | – | – | 123000 | – | – | – | –
28 | Cn1c2nc3ccccc3c-2cc2cc(Br)ccc21 | – | – | – | – | – | – | – | – | – | – | > 32000
29 | CCN(CC)CCCC(C)Nc1ccnc2cc(Cl)ccc12 (configuration not stated) [CHLOROQUINE] | – | – | – | – | – | – | 18400 | – | – | – | –
30 | Cn1c2nc3ccccc3c-2cc2ccccc21 [NEOCRYPTOLEPINE] | 2 | 1.07 | – | – | – | 1.88 | – | – | – | – | –
